Assay results: ChEMBL document CHEMBL1255379, “Evaluation of Etest method for determining isavuconazole MICs against Cryptococcus gattii and Cryptococcus neoformans” (2008)
In brackets after ≈: the same amount, converted by molar mass.

Columns and labels:
[1] = system: Cryptococcus gattii species complex; test: Antimicrobial activity against Cryptococcus gattii by broth microdilution method; assay type: functional, Cryptococcus bacillisporus
Summary of the method: (§1)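 CLSI M27-A2 broth microdilution in RPMI 1640 with L-glutamine, no bicarbonate, MOPS-buffered to pH 7.0. Isavuconazole stock in DMSO; final concentrations 0.015 to 8 μg/ml. Inoculum 0.5 × 10³ to 2.5 × 10³ cells/ml from subcultured isolates. Incubated at 35°C. MIC read at 48 and 72 h as 50% reduction in turbidity versus drug-free control. Candida krusei ATCC 6258 and C. parapsilosis ATCC 22019 served as quality controls.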

[2] = system: Cryptococcus gattii species complex; test: Antimicrobial activity against Cryptococcus gattii by Etest method; assay type: functional, Cryptococcus bacillisporus
Summary of the method: (§2)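 Isolates (clinical and environmental), maintained in sterile water or glycerol broth, subcultured at least twice on Sabouraud dextrose agar. Suspension adjusted to 0.5 McFarland and swabbed onto RPMI agar plates with 2% glucose; isavuconazole Etest strips applied. Incubated at 35°C, read at 48 and 72 h. MIC taken where prominent growth reduction meets the strip, raised to the next twofold level.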

Cryptococcus neoformans [3] = test: Antimicrobial activity against Cryptococcus neoformans by broth microdilution method; assay type: functional; summary of the method: as §1
Cryptococcus neoformans [4] = test: Antimicrobial activity against Cryptococcus neoformans by Etest method; assay type: functional; summary of the method: as §2

MIC [1]: ≤ 0.015 µg/mL
MIC50 [1]: 0.03 µg/mL (≈ 0.0686 µM)
MIC90 [1]: 0.06 µg/mL (≈ 0.137 µM)
MIC [2]: 3 ng/mL (≈ 0.00686 µM)
MIC50 [2]: 0.032 µg/mL (≈ 0.0731 µM)
MIC90 [2]: 0.125 µg/mL (≈ 0.286 µM)
MIC (Cryptococcus neoformans [3]): ≤ 0.015 µg/mL
MIC50 (Cryptococcus neoformans [3]): ≤ 0.015 µg/mL
MIC90 (Cryptococcus neoformans [3]): 0.06 µg/mL (≈ 0.137 µM)
MIC (Cryptococcus neoformans [4]): 2 ng/mL (≈ 0.00457 µM)
MIC50 (Cryptococcus neoformans [4]): 0.023 µg/mL (≈ 0.0526 µM)
MIC90 (Cryptococcus neoformans [4]): 0.047 µg/mL (≈ 0.107 µM)
SMILES: C[C@@H](c1nc(-c2ccc(C#N)cc2)cs1)[C@](O)(Cn1cncn1)c1cc(F)ccc1F [ISAVUCONAZOLE]
